This is an account of results in PubChem BioAssay AID463177 (The Scripps Research Institute Molecular Screening Center, 2010).

Active and inactive are the calls of the source.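 Rule for the calls: active = apoptotic subG1 cells at or above 20% at some dose above 100 nM; inactive = subG1 cells below 20% at every dose.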

This test can be described thus: apoptosis induction in parental HeLa cells, late-stage follow-up, counter-screen for Wee1 degradation inhibitor project, cell-based, FACS (AID 463177). The note with it: PI FACS subG1 fraction, 20 h; G1 fraction: G1 phase cells, at 5 µM; G2 fraction: G2 phase cells, at 5 µM; S fraction: S phase cells, at 5 µM; subG1 cells, higher = apoptosis: at 5 µM (top of the series). The procedure, abridged:
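Assay system: parental HeLa cells. Compound: 7-point dose series, nominal top concentration 5 µM. Schedule: 20 h compound treatment. Measured by: propidium iodide flow cytometry, DNA content. Measure: Cell-cycle phase fractions (%), subG1 marking apoptosis. Controls: DMSO vehicle reference.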
Background: Counterscreens check selectivity or assay interference.

Regarding `O=[N+]([O-])c1cccc2[nH]c(CNc3nc(N4CCOCC4)nc4c3ncn4-c3ccsc3)nc12`, the G1 fraction was 41.5%; the G2 fraction is 9.18%; the S fraction amounted to 22.8%; the subG1 cells, higher = apoptosis was 26.3% (active).

As to `c1ccc2[nH]c(CNc3nc(N4CCOCC4)nc4c3ncn4-c3ccsc3)nc2c1`, the G1 fraction was found to be 24.9%; the G2 fraction stood at 4.14%; the S fraction amounted to 22.5%; the subG1 cells, higher = apoptosis is 47.6% (active).
